This is an account of results in article PMC3792851 (Drug Design, Development and Therapy, 2013).

In this experiment the test system is ABCG2-transfected HEK293 cells. The experiment is described as follows: Sensitization of ABCG2-transfected cells to mitoxantrone, MTT assay. Format: cell-based, human. The settings on record: no chalcone. The gist of the method: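 ABCG2-transfected (resistant) and empty-vector (sensitive) HEK293 cells seeded at 1 × 10^4 cells/well and incubated overnight. Then grown 72 h at 37°C, 5% CO2 with increasing mitoxantrone; resistant cells ran with or without 1 μM test compound. Survival read by MTT against 0.1% DMSO medium controls. At least three replicates; mitoxantrone IG50 from fitted curves.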
(In general: Tetrazolium assays rely on reduction of a dye to a coloured formazan, in cell work by metabolically active cells.)

As for `O=C1c2c(O)ccc(O)c2C(=O)c2c(NCCNCCO)ccc(NCCNCCO)c21` [mitoxantrone, Mitoxantrone], where the note is “ABCG2-transfected resistant cells”, the “IG50 of mitoxantrone, resistant cells” value amounted to 82.8 ± 21.7 nM. Moreover, the “IG50 of mitoxantrone, sensitive control cells” value (sensitive control HEK293 cells (empty vector)) was 14.5 ± 3.6 nM.
